# Data from ChEMBL document CHEMBL4052694, “Discovery of novel 5-oxa-2,6-diazaspiro[3.4]oct-6-ene derivatives as potent, selective, and orally available somatostatin receptor subtype 5 (SSTR5) antagonists for treatment of type 2 diabetes mellitus” (Bioorg Med Chem, 2017).
# Active and inactive are the calls of the source. No cut-off for these calls is given here.
# Experiments:
# [1] = target: Somatostatin receptor type 5 (Homo sapiens, UniProt P35346); test: Antagonist activity at human SSTR5 expressed in CHO cells assessed as inhibition of SST14-induced forskolin-stimulated intracellular cAMP level incubated for 15 mins followed by forskolin stimulation for 30 mins by HTRF assay; assay type: functional, cell-based
# Sequence of Somatostatin receptor type 5 (Homo sapiens, UniProt P35346) (P35346 whole entry): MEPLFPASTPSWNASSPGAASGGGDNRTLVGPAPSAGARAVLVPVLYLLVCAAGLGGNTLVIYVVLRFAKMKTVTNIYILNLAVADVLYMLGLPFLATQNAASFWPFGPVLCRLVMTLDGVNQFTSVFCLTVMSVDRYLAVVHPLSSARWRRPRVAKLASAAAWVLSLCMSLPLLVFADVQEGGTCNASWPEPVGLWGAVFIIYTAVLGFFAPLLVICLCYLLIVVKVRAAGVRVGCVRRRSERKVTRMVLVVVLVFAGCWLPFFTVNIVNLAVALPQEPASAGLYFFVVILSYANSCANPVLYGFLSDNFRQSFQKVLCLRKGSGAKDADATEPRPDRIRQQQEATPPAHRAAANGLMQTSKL
# [2] = target: T1, Somatostatin receptor type 5 (Mus musculus, UniProt O08858); test: Antagonist activity at mouse SSTR5 expressed in CHO cells assessed as inhibition of SST14-induced forskolin-stimulated intracellular cAMP level incubated for 15 mins followed by forskolin stimulation for 30 mins by HTRF assay; assay type: functional, cell-based
# T1 sequence (O08858 whole entry): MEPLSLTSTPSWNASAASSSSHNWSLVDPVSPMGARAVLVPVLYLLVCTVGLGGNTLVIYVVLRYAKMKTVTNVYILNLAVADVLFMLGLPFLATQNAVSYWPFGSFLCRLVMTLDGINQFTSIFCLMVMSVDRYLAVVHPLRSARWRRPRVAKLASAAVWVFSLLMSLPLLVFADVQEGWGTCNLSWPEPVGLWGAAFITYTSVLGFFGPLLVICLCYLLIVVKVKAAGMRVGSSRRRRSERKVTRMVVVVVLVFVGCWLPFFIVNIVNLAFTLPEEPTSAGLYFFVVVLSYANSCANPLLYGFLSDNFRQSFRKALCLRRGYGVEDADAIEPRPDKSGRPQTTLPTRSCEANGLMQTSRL
# [3] = 1-octanol/aqueous buffer solution partition coefficient, log D of the compound at pH 7.4 by UV-vis/HPLC method; assay type: physicochemical
# Outline: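 Octanol/buffer partition coefficient at pH 7.4, estimated chromatographically by HPLC with UV–vis detection, using conditions adapted from a published method.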
# hERG (KCNH2) = hERG (KCNH2) (Homo sapiens, UniProt Q12809); test: Inhibition of human ERG expressed in CHO cells assessed as decrease in peak tail current at 30 uM after 5 mins at -80 mV holding potential by patch clamp assay relative to control; assay type: cell-based; settings: CHO cells expressing human ERG
# Sequence of hERG (KCNH2) (Q12809 whole entry): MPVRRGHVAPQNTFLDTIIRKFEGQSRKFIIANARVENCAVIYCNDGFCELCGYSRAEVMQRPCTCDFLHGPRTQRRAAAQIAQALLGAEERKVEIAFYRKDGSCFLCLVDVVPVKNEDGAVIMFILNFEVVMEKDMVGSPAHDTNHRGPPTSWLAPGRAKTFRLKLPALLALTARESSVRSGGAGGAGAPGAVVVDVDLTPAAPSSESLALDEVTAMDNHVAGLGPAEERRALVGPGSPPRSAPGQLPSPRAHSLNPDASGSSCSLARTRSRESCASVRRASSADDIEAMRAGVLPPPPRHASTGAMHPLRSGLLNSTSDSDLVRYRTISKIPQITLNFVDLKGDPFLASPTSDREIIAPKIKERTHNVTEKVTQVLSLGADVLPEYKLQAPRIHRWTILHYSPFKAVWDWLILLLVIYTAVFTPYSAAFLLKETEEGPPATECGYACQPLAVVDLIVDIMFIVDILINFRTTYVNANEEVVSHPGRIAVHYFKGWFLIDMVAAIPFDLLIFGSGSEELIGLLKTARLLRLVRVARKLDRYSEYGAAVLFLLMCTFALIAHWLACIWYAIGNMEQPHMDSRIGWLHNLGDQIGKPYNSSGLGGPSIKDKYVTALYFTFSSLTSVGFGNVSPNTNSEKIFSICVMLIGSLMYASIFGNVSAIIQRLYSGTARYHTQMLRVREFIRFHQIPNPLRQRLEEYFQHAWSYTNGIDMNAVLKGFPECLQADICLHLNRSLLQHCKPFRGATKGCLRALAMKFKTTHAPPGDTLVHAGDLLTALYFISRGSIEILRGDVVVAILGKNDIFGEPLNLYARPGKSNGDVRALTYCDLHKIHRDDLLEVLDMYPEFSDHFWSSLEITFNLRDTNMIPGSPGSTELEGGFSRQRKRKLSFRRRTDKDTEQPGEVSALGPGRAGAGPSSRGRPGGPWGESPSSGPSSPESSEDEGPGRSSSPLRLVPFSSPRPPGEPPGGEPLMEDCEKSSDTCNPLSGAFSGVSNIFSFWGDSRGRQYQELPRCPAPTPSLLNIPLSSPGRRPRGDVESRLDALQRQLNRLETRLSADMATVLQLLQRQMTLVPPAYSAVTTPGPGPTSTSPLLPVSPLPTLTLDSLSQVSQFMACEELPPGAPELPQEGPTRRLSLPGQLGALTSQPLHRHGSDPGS
# Outline: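 hERG-expressing CHO cells grown at 32 °C in Ham's F-12 with 10% FBS and Geneticin. Population patch clamp, perforated with 100 µg/mL amphotericin B. PBS with Ca/Mg outside; 140 mM KCl, 2 mM MgCl2, 1 mM EGTA, 20 mM HEPES pH 7.3 inside. Holding -80 mV, step to 40 mV for 2 s, then -50 mV for 2 s. Peak tail current compared before and after 5 min with compound at 30 µM, n = 4.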
# [4] = Solubility of the compound in aqueous buffer solution at pH 6.8 after 18 hrs by HPLC analysis; assay type: physicochemical
# Outline: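 0.4 mg compound in 0.4 mL aqueous buffer, pH 6.8 (Japanese Pharmacopoeia second disintegration fluid). Shaken at 500 rpm at 37 °C for 18 h, then filtered; dissolved concentration measured by HPLC.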
# [5] = target: Somatostatin receptor type 2 (Homo sapiens) (UniProt P30874); test: Inhibition of human SSTR2 at 10 uM by radioligand binding assay relative to control
# Sequence of Somatostatin receptor type 2 (Homo sapiens) (P30874 whole entry): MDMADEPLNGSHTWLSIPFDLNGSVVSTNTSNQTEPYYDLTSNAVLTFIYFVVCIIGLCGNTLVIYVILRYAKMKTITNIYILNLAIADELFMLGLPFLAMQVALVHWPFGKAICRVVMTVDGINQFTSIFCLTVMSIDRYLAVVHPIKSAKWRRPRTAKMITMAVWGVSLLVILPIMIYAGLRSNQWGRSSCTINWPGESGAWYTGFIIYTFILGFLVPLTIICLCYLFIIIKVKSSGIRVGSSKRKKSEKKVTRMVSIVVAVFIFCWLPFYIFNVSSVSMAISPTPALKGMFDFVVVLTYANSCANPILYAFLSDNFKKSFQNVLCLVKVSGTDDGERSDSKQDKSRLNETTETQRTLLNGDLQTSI
# [6] = Tmax in ICR mouse at 1 mg/kg, po administered as cassette dose by LC/MS/MS analysis; assay type: ADME, organism-based; settings: in vivo
# Outline: (§1)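 Non-fasted male ICR mice, 8 weeks old, n = 3, dosed by cassette: 0.1 mg/kg iv, or 1 mg/kg po as a suspension in 0.5% methylcellulose. Plasma deproteinized with acetonitrile and measured by LC/MS/MS. AUC taken over 0–8 h.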
# Mus musculus [7] = test: Antidiabetic activity in HFD-fed C57BL/6J mouse assessed as decrease in blood glucose level administered po pretreated for 1 hr followed by glucose challenge after 1 hr of compound dosing measured up to 120 mins post glucose challenge by OGTT; assay type: functional, organism-based
# Outline: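 Male C57BL/6J mice on high-fat diet for ten days. Fasted overnight and grouped by weight and blood glucose at 12.5 h. Compound given orally at 1, 3, 10 or 30 mg/kg in 0.5% methylcellulose at 15 h; oral glucose 5 g/kg at 16 h.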
# Mus musculus [8] = test: Antidiabetic activity in HFD-fed SSTR5 knockout C57BL/6J mouse assessed as decrease in blood glucose level administered po pretreated for 1 hr followed by glucose challenge after 1 hr of compound dosing measured up to 120 mins post glucose challenge by OGTT; assay type: functional, organism-based
# [9] = target: Somatostatin receptor type 4 (Homo sapiens) (UniProt P31391); test: Inhibition of human SSTR4 at 10 uM by radioligand binding assay relative to control
# Sequence of Somatostatin receptor type 4 (Homo sapiens) (P31391 whole entry): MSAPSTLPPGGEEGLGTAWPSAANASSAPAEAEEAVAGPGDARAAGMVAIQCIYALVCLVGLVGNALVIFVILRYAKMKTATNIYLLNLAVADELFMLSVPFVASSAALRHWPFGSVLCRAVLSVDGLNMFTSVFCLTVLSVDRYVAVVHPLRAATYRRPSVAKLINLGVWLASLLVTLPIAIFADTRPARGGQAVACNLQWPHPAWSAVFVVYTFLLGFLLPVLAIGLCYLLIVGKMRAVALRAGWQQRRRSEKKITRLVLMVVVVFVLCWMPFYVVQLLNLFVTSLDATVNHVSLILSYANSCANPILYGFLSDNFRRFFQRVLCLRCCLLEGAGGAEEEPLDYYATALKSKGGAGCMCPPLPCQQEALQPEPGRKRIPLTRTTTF
# [10] = Intrinsic clearance in human liver microsomes at 1 uM after 15 to 30 mins in presence of NADPH by LC/MS/MS analysis; assay type: ADME, microsome; settings: read-out: CLH
# Outline: (§2)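 Liver microsomes at 0.2 mg/mL protein in 50 mM potassium phosphate buffer pH 7.4 with compound at 1 µM. Reaction started with an NADPH-generating system (5 mM MgCl2, 5 mM glucose-6-phosphate, 0.5 mM β-NADP+, 1.5 U/mL G6PDH). Stopped with acetonitrile at 15 and 30 min; analysed by LC/MS/MS. Metabolic velocity taken from the slope of concentration versus time.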
# [11] = Cmax in ICR mouse at 1 mg/kg, po administered as cassette dose by LC/MS/MS analysis; assay type: ADME, organism-based; set-up: dose 1 mg/kg, route oral; settings: in vivo; outline: as §1
# [12] = Total clearance in ICR mouse at 0.1 mg/kg, iv administered as cassette dose by LC/MS/MS analysis; assay type: ADME, organism-based; settings: in vivo; outline: as §1
# Mus musculus [13] = test: Antidiabetic activity in HFD-fed C57BL/6J mouse assessed as decrease in blood glucose level at 100 mg/kg, po pretreated for 1 hr followed by glucose challenge after 1 hr of compound dosing measured up to 120 mins post glucose challenge by OGTT; assay type: functional, organism-based
# Outline: (§3)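 Male C57BL/6J mice on high-fat diet for ten days. Fasted from morning and grouped by weight and blood glucose at 4 h. Vehicle (0.5% methylcellulose) or compound given orally at 5.5 h; oral glucose 5 g/kg given 1 h later.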
# Mus musculus [14] = test: Toxicity in HFD-fed C57BL/6J mouse assessed as induction of hypoglycemia at 100 mg/kg, po after 1 hr; assay type: organism-based; settings: in vivo
# Mus musculus [15] = test: Antidiabetic activity in HFD-fed C57BL/6J mouse assessed as increase in insulin secretion at 100 mg/kg, po pretreated for 1 hr followed by glucose challenge after 1 hr of compound dosing measured up to 120 mins post glucose challenge by OGTT
# Mus musculus [16] = test: Antidiabetic activity in HFD-fed C57BL/6J mouse assessed as decrease in blood glucose AUC at 100 mg/kg, po pretreated for 1 hr followed by glucose challenge after 1 hr of compound dosing measured up to 120 mins post glucose challenge by OGTT; assay type: functional, organism-based; outline: as §3
# [17] = Volume of distribution at steady state in ICR mouse at 0.1 mg/kg, iv administered as cassette dose by LC/MS/MS analysis; assay type: ADME, organism-based; settings: in vivo, read-out: Vdss; outline: as §1
# [18] = target: Somatostatin receptor type 1 (Homo sapiens) (UniProt P30872); test: Inhibition of human SSTR1 at 10 uM by radioligand binding assay relative to control
# Sequence of Somatostatin receptor type 1 (Homo sapiens) (P30872 whole entry): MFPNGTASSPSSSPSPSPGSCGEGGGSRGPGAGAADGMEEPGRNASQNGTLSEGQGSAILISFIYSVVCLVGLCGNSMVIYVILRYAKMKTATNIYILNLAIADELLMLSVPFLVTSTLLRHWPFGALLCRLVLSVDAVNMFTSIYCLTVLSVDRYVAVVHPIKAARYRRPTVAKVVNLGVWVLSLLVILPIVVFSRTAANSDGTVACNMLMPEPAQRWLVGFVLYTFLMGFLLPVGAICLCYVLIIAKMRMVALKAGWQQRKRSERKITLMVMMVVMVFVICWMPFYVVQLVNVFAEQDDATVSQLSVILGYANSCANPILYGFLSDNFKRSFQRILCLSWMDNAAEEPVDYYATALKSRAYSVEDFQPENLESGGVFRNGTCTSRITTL
# [19] = Intrinsic clearance in mouse liver microsomes at 1 uM after 15 to 30 mins in presence of NADPH by LC/MS/MS analysis; assay type: ADME, microsome; settings: read-out: CLH; outline: as §2
# [20] = target: Somatostatin receptor type 3 (Homo sapiens) (UniProt P32745); test: Inhibition of human SSTR3 at 10 uM by radioligand binding assay relative to control
# Sequence of Somatostatin receptor type 3 (Homo sapiens) (P32745 whole entry): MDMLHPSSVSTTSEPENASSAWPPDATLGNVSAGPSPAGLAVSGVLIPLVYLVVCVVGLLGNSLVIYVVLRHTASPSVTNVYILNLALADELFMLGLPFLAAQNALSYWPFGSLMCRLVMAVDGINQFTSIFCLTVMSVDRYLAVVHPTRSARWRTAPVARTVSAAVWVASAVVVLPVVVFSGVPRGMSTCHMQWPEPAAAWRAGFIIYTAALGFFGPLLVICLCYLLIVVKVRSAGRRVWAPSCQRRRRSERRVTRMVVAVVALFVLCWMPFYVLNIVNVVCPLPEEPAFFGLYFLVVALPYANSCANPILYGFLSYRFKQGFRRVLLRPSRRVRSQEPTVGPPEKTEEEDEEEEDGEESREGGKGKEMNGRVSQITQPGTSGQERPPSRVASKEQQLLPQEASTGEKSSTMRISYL
# [21] = AUC (0 to 8 hrs) in ICR mouse at 1 mg/kg, po administered as cassette dose by LC/MS/MS analysis; assay type: ADME, organism-based; set-up: dose 1 mg/kg, time < 8 hr, route oral; settings: in vivo; outline: as §1
# [22] = Oral bioavailability in ICR mouse at 1 mg/kg administered as cassette dose by LC/MS/MS analysis; assay type: ADME, organism-based; settings: in vivo; outline: as §1
Structure (SMILES),IC50 [1] [nM],IC50 [2] [nM],logD [3],"inhibition at 5 min, 30 µM (hERG (KCNH2)) [%]",other results
CCOc1cc(CN2CC3(CC(c4ccccc4)=NO3)C2)cc(OCC)c1-c1ccc(F)cc1,2800,980,,,
CCOc1cc(CN2CC3(CC(c4ccccc4C(=O)O)=NO3)C2)cc(OCC)c1-c1ccc(F)cc1,> 10000,> 10000,3.1,4.5,
CCOc1cc(CN2CC3(CC(c4ccc(CC(=O)O)cc4)=NO3)C2)cc(OCC)c1-c1ccc(F)cc1,220,74,,,
CCOc1cc(CN2CC3(CC(c4ccc(C(=O)O)cc4)=NO3)C2)cc(OCC)c1-c1ccc(F)cc1,9,33,3.3,65,solubility at 18 h [4]: 1.3 µg/mL
CCOc1cc(CN2CC3(CC(N4CCC(C(=O)O)CC4)=NO3)C2)cc(OCC)c1-c1ccc(F)cc1,,,,5.6,inhibition [5]: 8%; Tmax [6]: 2 h; Activity (Mus musculus [7]): Dose-dependent effect; Activity (Mus musculus [8]): inactive; inhibition [9]: 10%; microsomal CLint at 1 µM [10]: < 10 µL/min/mg; Cmax [11]: 74.8 ng/mL; solubility at 18 h [4]: 260 µg/mL; clearance [12]: 29.3 mL/min/kg; Activity (Mus musculus [13]): Active; Activity (Mus musculus [14]): Non-Toxic; Activity (Mus musculus [15]): Active; Activity (Mus musculus [16]): Active; Vd [17]: 3.05 L/kg; inhibition [18]: 11%; microsomal CLint at 1 µM [19]: 19 µL/min/mg; inhibition [20]: 14%; AUC(0-t) at 8 h [21]: 332 ng·h/mL; bioavailability [22]: 58%

# Further lines, with some results ahead:
IC50 [1] [nM],IC50 [2] [nM],logD [3],Structure (SMILES),"inhibition at 5 min, 30 µM (hERG (KCNH2)) [%]",other results
3200,220,,CCOc1cc(CN2CC3(CC(CCC(=O)O)=NO3)C2)cc(OCC)c1-c1ccc(F)cc1,,
130,210,3.3,CCOc1cc(CN2CC3(CC([C@H]4CC[C@@H](C(=O)O)CC4)=NO3)C2)cc(OCC)c1-c1ccc(F)cc1,33,
550,260,,CCOc1cc(CN2CC3(CC(c4cccc(C(=O)O)c4)=NO3)C2)cc(OCC)c1-c1ccc(F)cc1,,
46,31,3.5,CCOc1cc(CN2CC3(CC(c4ccc(C(=O)O)cc4Cl)=NO3)C2)cc(OCC)c1-c1ccc(F)cc1,40,
150,150,,CCOc1cc(CN2CC3(CC(c4ccc(C(N)=O)cc4)=NO3)C2)cc(OCC)c1-c1ccc(F)cc1,,
